# In ChEMBL document CHEMBL1127590 (J Med Chem, 1994):
# pIC50, pKi: −log10 of the molar value.
# Assays:
# [1] = molecular target: T1, 3-oxo-5-alpha-steroid 4-dehydrogenase 2 (Homo sapiens, UniProt P31213); assay: In vitro inhibitory activity against human type 2 5-alpha reductase
# T1 sequence (P31213 whole entry): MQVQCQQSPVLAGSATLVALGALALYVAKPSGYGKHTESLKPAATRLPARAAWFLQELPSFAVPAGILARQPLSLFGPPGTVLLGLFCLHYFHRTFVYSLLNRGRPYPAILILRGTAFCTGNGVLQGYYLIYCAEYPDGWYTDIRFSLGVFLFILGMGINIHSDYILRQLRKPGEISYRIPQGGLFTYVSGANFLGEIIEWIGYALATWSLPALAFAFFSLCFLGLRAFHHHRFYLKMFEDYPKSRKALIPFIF
# Rattus norvegicus [2] = assay: In vivo inhibition of T stimulated prostate growth in rats was reported after oral administration at a dose 10 mg/kg/day; assay type: functional, Prostate gland
# How it was run: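 Rats were castrated, and 7 days later dosed orally once daily for 7 days at 10 mg/kg/day in 1 part cremophor:2 parts saline:0.5% Tween 80 (8 rats/group). Testosterone (40 μg/kg sc in corn oil) was given 4 h after each dose. Ventral prostates were weighed on day 8. Weight reduction was expressed as a percent of the finasteride reduction versus T-treated vehicle controls.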
# [3] = molecular target: T2, 3-oxo-5-alpha-steroid 4-dehydrogenase 1 (Homo sapiens, UniProt P18405); assay: In vitro inhibitory activity against human type 1 5-alpha reductase
# T2 sequence (P18405 whole entry): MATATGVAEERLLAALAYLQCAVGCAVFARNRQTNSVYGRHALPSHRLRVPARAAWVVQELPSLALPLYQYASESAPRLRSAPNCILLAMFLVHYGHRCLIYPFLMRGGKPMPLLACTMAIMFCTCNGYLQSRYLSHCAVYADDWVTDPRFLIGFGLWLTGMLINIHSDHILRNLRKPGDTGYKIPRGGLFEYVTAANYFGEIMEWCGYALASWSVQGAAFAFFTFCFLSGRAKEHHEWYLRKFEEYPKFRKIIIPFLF
# How it was run: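 Used microsomes from baculovirus-infected SF-9 cells expressing recombinant human type 1 5AR, at final enzyme 0.05–5 nM. Buffer at pH 7 and 37 °C contained an NADPH-regenerating system. Inhibitor was preincubated 10 min before adding 100 nM [3H]testosterone.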
# [4] = In vitro inhibitory activity against human adrenal 3-beta hydroxy-delta 5-teroid isomerase
# How it was run: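 Microsomes were prepared from human adrenal tissue by homogenization and differential centrifugation. Inhibitor in 50% DMSO was preincubated 10 min at 37 °C in 100 mM potassium phosphate pH 7.5 with 1 mM NAD+. The reaction was started with 100 nM [3H]DHEA and quenched in ethanol after 15 min. DHEA-to-androstenedione conversion was measured by radio-HPLC.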
# Rattus norvegicus [5] = assay: In vivo inhibition of T stimulated prostate growth in rats was reported after oral administration at a dose 10 mg/kg/day
# [6] = Half-life after intravenous administration of 5 mg/kg/day dose in male beagles; assay type: ADME, organism-based, Canis lupus familiaris; design: route intravenous; conditions: beagle, dog, in vivo
# How it was run: (§1)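 Male beagles received iv doses of 5 or 10 mg/kg from 5 mg/mL solutions in aqueous 40% (w/v) Molecusol, and some also received oral doses. Heparinized blood was sampled from 0 min to 24 h and assayed by HPLC (UV 304 nm, or thermospray MS). AUC∞ was calculated by the trapezoidal rule.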
# [7] = Bioavailability in dog (male Beagle) i.v. administration; assay type: ADME, organism-based, Canis lupus familiaris; conditions: in vivo, po, in the assay text read “oral administration” for “[…]”; how it was run: as §1
# [8] = Half-life after intravenous administration of 10 mg/kg/day dose in male beagles; assay type: ADME, organism-based, Canis lupus familiaris; design: route intravenous; conditions: beagle, dog, in vivo; how it was run: as §1
SMILES,pIC50 [1],Reduction (Rattus norvegicus [2]),pKi [3],pKi [4],Reduction (Rattus norvegicus [5]),half-life [6],bioavailability [7],half-life [8]
CN1CC2C(CC[C@@]3(C)C2CC[C@@H]3C(=O)NC23CC4CC(CC(C4)C2)C3)[C@@]2(C)CCC(=O)C=C12 (stereo not given in full),> 10.00,12%,8.07,8.57,–,–,–,–
C[C@]12CCC(=O)C=C1NCC1C2CC[C@@]2(C)C1CC[C@@H]2C(=O)NC(c1ccc(F)cc1)c1ccc(F)cc1 (stereo not given in full),–,–,–,6.49,90%,5.2 h,–,–
CCN(CC)C(=O)[C@H]1CCC2C3CN(C)C4=CC(=O)CC[C@]4(C)C3CC[C@@]21C (stereo not given in full),8.64,52%,6.74,8.44,–,–,–,–
CC1=C2NCC3C(CC[C@@]4(C)C3CC[C@@H]4C(=O)NC(C)(C)C)[C@@]2(C)CCC1=O (stereo not given in full),8.85,0%,7.92,8.04,–,–,–,–
CC1=C2NCC3C(CC[C@@]4(C)C3CC[C@@H]4C(=O)NC(c3ccccc3)c3ccccc3)[C@@]2(C)CCC1=O (stereo not given in full),> 10.00,38%,8.44,7.74,–,–,–,–
CC1=C2NCC3C(CC[C@@]4(C)C3CC[C@@H]4C(=O)NC34CC5CC(CC(C5)C3)C4)[C@@]2(C)CCC1=O (stereo not given in full),> 10.00,24%,8.96,8.05,–,–,–,–
C[C@]12C=CC(=O)C=C1NCC1C2CC[C@@]2(C)C1CC[C@@H]2C(=O)NC(c1ccccc1)c1ccccc1 (stereo not given in full),> 10.00,0%,7.32,6.00,–,–,–,–
C[C@]12C=CC(=O)C=C1NCC1C2CC[C@@]2(C)C1CC[C@@H]2C(=O)NC12CC3CC(CC(C3)C1)C2 (stereo not given in full),> 10.00,14%,7.13,6.00,–,–,–,–
C[C@]12CCC(=O)C=C1NCC1C2CC[C@@]2(C)C1CC[C@@H]2C(=O)NC(c1ccccc1)c1ccccc1 (stereo not given in full),> 10.00,–,–,6.82,95%,4.8 h,79%,–
CC(C)CC(=O)[C@H]1CCC2C3CN(C)C4=CC(=O)CC[C@]4(C)C3CC[C@@]21C (stereo not given in full),–,–,8.51,8.96,5%,2.2 h,–,–
CC(C)(C)NC(=O)[C@H]1CC[C@H]2[C@@H]3CC[C@H]4NC(=O)C=C[C@]4(C)[C@H]3CC[C@]12C [FINASTERIDE],–,100%,–,4.96,–,–,69%,4.2 h
C[C@]12CCC(=O)C=C1NCC1C2CC[C@@]2(C)C1CC[C@@H]2C(=O)NC(c1ccc(Cl)cc1)c1ccc(Cl)cc1 (stereo not given in full),–,–,–,6.29,74%,12 h,–,–
CN1CC2C(CC[C@@]3(C)C2CC[C@@H]3C(=O)NC(C)(C)C)[C@@]2(C)CCC(=O)C=C12 (stereo not given in full),–,54%,7.06,8.18,–,–,80%,1.4 h
CN1CC2C(CC[C@@]3(C)C2CC[C@@H]3C(=O)NC(c2ccccc2)c2ccccc2)[C@@]2(C)CCC(=O)C=C12 (stereo not given in full),9.70,13%,8.19,7.96,–,–,–,–
C[C@]12CCC(=O)C=C1NCC1C2CC[C@@]2(C)C1CC[C@@H]2C(=O)NC12CC3CC(CC(C3)C1)C2 (stereo not given in full),–,38%,7.96,7.11,–,–,–,1.8 h
